Converted amounts (≈) assume the structure as drawn.
How the values were obtained:
[1] = Antiviral activity against AG110-resistant BVDV NADL assessed as inhibition of viral replication; type: functional, Bovine viral diarrhea virus 1-NADL
How it was run: (§1)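 MDBK cells were seeded at 5 × 10³/well in MEM-FCS and held 24 h at 37 °C in 5% CO₂. Medium was replaced with 5-fold serial compound dilutions, then BVDV NADL (drug-selected resistant variant) at MOI 2. CPE was read by the MTS method at OD 490 nm, and % CPE was calculated. EC50 is the concentration giving 50% protection from virus-induced CPE, by linear interpolation.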

[2] = system: Bovine viral diarrhea virus 1-NADL; test: Selectivity ratio of EC50 for LZ37-resistant BVDV NADL to EC50 for wild type BVDV NADL; type: functional
[3] = Selectivity index, ratio of CC50 for MDBK cells to EC50 for BVDV NADL infected in MDBK cells assessed as inhibition of progeny infectious viral particle production
[4] = Selectivity index, ratio of CC50 for Huh5-2 cells to EC50 for HCV genotype 1b infected in Huh5-2 cells; set-up: species or system Huh-5-2
How it was run: (§2)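 Selectivity index is the ratio of CC50 from the 3-day MTS/PMS proliferation assay to EC50 in the same cell line. For Huh 5-2 the EC50 is from the luciferase replicon assay; for MDBK it is from the MTS CPE assay.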

[5] = Cytotoxicity against human Huh5-2 cells assessed as growth inhibition after 3 days by MTS assay; type: cell-based, Huh-5-2
How it was run: (§3)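 MDBK or Huh 5-2 cells were seeded at 5 × 10³/well in MEM-FCS, with serial compound dilutions added 24 h later. Cells proliferated 3 days at 37 °C, then metabolic activity was read by MTS/PMS. CC50 is the concentration inhibiting proliferation of exponentially growing cells by 50%, by linear interpolation.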

[6] = Antiviral activity against LZ37-resistant BVDV NADL assessed as inhibition of viral replication; type: functional, Bovine viral diarrhea virus 1-NADL; how it was run: as §1
[7] = Cytotoxicity against MDBK cells assessed as growth inhibition after 3 days by MTS assay; type: cell-based, Bos taurus; settings: cattle; how it was run: as §3
[8] = Selectivity index, ratio of CC50 for MDBK cells to EC50 for BVDV NADL infected in MDBK cells; how it was run: as §2
[9] = system: Bovine viral diarrhea virus 1-NADL; test: Selectivity ratio of EC50 for BPIP-resistant BVDV NADL to EC50 for wild type BVDV NADL; type: functional
[10] = Antiviral activity against BVDV NADL infected in MDBK cells assessed as inhibition of viral RNA synthesis by RT-qPCR analysis; type: functional, cell-based, Bovine viral diarrhea virus 1-NADL; settings: Bovine viral diarrhea virus isolates and strains
[11] = Selectivity index, ratio of CC50 for MDBK cells to EC50 for BVDV NADL infected in MDBK cells assessed as inhibition of viral RNA synthesis
[12] = (§4) Antiviral activity against BVDV NADL infected in MDBK cells assessed as inhibition of virus-induced cytopathic effect formation after 5 days by MTS assay; type: functional, cell-based, Bovine viral diarrhea virus 1-NADL; settings: Bovine viral diarrhea virus isolates and strains, 120 h
How it was run: (§5)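 MDBK cells were seeded at 5 × 10³/well in MEM-FCS and held 24 h at 37 °C, 5% CO₂. Medium was replaced with 5-fold serial compound dilutions, then BVDV inoculum was added at MOI 2. CPE was read by MTS as OD at 490 nm. EC50 is the concentration giving 50% protection against virus-induced CPE, by linear interpolation.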

MDBK = test: as §4; type: functional, cell-based; settings: Bovine viral diarrhea virus 1-NADL; how it was run: as §5
[13] = Antiviral activity against BPIP-resistant BVDV NADL assessed as inhibition of viral replication; type: functional, Bovine viral diarrhea virus 1-NADL; how it was run: as §1
[14] = Selectivity ratio of EC50 for BVDV NADL infected in MDBK cells assessed as inhibition of progeny infectious viral particle production to EC50 for BVDV NADL infected in MDBK cells assessed as inhibition of viral RNA synthesis; type: functional, Bovine viral diarrhea virus 1-NADL
[15] = system: Bovine viral diarrhea virus 1-NADL; test: Selectivity ratio of EC50 for AG110-resistant BVDV NADL to EC50 for wild type BVDV NADL; type: functional
Hepatitis C virus = test: Antiviral activity against HCV genotype 1b infected in Huh5-2 cells assessed as inhibition of viral replication after 4 days by luciferase reporter gene assay; type: functional, organism-based, Hepacivirus hominis, Huh-5-2; settings: for EC50: Hepatitis C virus, genotype 1b, Huh-5-2, 96 h
How it was run: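 Huh 5-2 cells carrying the HCV subgenomic luciferase replicon were seeded at 5 × 10³/well with compound and incubated 4 days at 37 °C. Medium was removed and luciferase activity quantified. EC50 is the minimum concentration reducing replicon-driven luciferase signal by 50%.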

[16] = system: Bovine viral diarrhea virus 1-NADL; test: Selectivity ratio of EC50 for LZ37-resistant BVDV NADL to EC50 for AG110-resistant BVDV NADL; type: functional
[17] = Antiviral activity against BVDV NADL infected in MDBK cells assessed as inhibition of progeny infectious viral particle production; type: functional, cell-based, Bovine viral diarrhea virus 1-NADL; settings: Bovine viral diarrhea virus isolates and strains

| SMILES | EC50 [1] | Ratio EC50 [2] | Ratio CC50/EC50 [3] | Ratio CC50/EC50 [4] | CC50 at 72 h [5] | EC50 [6] | CC50 at 72 h [7] | Ratio CC50/EC50 [8] | Ratio EC50 [9] | EC50 [10] | Ratio CC50/EC50 [11] | EC50 [12] | inhibition (MDBK) | EC50 [13] | Ratio EC50 [14] | Ratio EC50 [15] | EC50 (Hepatitis C virus) | Ratio EC50 [16] | EC50 [17] | inhibition (INH) (Hepatitis C virus) |
| --- | --- | --- | --- | --- | --- | --- | --- | --- | --- | --- | --- | --- | --- | --- | --- | --- | --- | --- | --- | --- |
| Fc1ccc(-c2nc3ccc(Sc4ccccc4)cn3c2-c2cccc(-c3ccccc3)c2)cc1 | 3.9 µg/mL (≈ 8.25 µM) | 2.2 | 19 | >1 | > 106 µg/mL | 8.8 µg/mL (≈ 18.6 µM) | > 100 µg/mL | >50 | 1.5 | 2.7 µg/mL (≈ 5.71 µM) | 37 | 2 µg/mL (≈ 4.23 µM) | Dose-dependent effect | 6 µg/mL (≈ 12.7 µM) | 2 | 0.9 | > 106 µg/mL | 2 | 8 µg/mL (≈ 16.9 µM) | – |
| CC(C)(C)c1nc2ccc(-c3ccsc3)nn2c1-c1cccc(-c2ccc(O)cc2)c1 | – | – | – | 3 | 15 µg/mL (≈ 35.2 µM) | – | > 100 µg/mL | >7.1 | – | – | – | 14.2 µg/mL (≈ 33.4 µM) | – | – | – | – | 5 µg/mL (≈ 11.7 µM) | – | – | – |
| Fc1ccc(-c2nc3ccc(N4CCOCC4)cn3c2-c2cccc(-c3ccccc3)c2)cc1 | – | – | – | 1.7 | 11.1 µg/mL (≈ 24.7 µM) | – | > 50 µg/mL | >1 | – | – | – | > 50 µg/mL | – | – | – | – | 6.7 µg/mL (≈ 14.9 µM) | – | – | – |
| COc1ccccc1-c1nc2ccc(-c3ccsc3)nn2c1-c1cccc(-c2ccccc2O)c1 | – | – | – | >43 | > 205 µg/mL | – | 16.2 µg/mL (≈ 34.1 µM) | 12 | – | – | – | 1.36 µg/mL (≈ 2.86 µM) | – | – | – | – | 4.8 µg/mL (≈ 10.1 µM) | – | – | 60% |
| CC(C)(C)c1nc2ccc(-c3ccsc3)nn2c1-c1cccc(-c2ccoc2)c1 | – | – | – | 6.3 | 55.1 µg/mL (≈ 138 µM) | – | 4.5 µg/mL (≈ 11.3 µM) | 2.7 | – | – | – | 1.7 µg/mL (≈ 4.26 µM) | – | – | – | – | 8.7 µg/mL (≈ 21.8 µM) | – | – | – |
| CC(C)(C)c1nc2ccc(-c3ccsc3)nn2c1-c1cccc(-c2cccc(O)c2)c1 | – | – | – | 5.2 | 20 µg/mL (≈ 47 µM) | – | > 100 µg/mL | >26.7 | – | – | – | 3.7 µg/mL (≈ 8.69 µM) | – | – | – | – | 3.9 µg/mL (≈ 9.16 µM) | – | – | – |
| CC(C)(C)c1nc2ccc(-c3ccsc3)cn2c1-c1cccc(-c2ccccc2)c1 | – | – | – | >2.4 | > 123 µg/mL | – | > 100 µg/mL | >1.6 | – | – | – | 62.6 µg/mL (≈ 153 µM) | – | – | – | – | 42.5 µg/mL (≈ 104 µM) | – | – | – |
| COc1ccccc1-c1nc2ccc(-c3ccsc3)nn2c1-c1cccc(-c2ccccc2)c1 | – | – | – | 6.6 | 97.4 µg/mL (≈ 212 µM) | – | 10.4 µg/mL (≈ 22.6 µM) | 3.1 | – | – | – | 3.4 µg/mL (≈ 7.4 µM) | – | – | – | – | 14.7 µg/mL (≈ 32 µM) | – | – | – |
| Fc1ccc(-c2nc3ccc(N4CCOCC4)cn3c2-c2ccc(-c3ccccc3)cc2)cc1 | – | – | – | 2.3 | 15.6 µg/mL (≈ 34.7 µM) | – | > 50 µg/mL | >1 | – | – | – | > 50 µg/mL | – | – | – | – | 6.7 µg/mL (≈ 14.9 µM) | – | – | – |
